In ChEMBL document CHEMBL3352720, “Novel alkylphospholipid-DTC hybrids as promising agents against endocrine related cancers acting via modulation of Akt-pathway” (Eur J Med Chem, 2014):

Assays:
[1] = Antiproliferative activity against human PC3 cells assessed as inhibition of cell proliferation incubated for 18 hrs followed by MTT addition for 4 hrs by MTT assay; format: functional, cell-based; details: PC-3
Method in brief: (§1)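 MTT assay. Cells were grown in DMEM with 10% FBS at 37 °C, 5% CO2, 90% relative humidity. 1 × 10⁴ cells per well were seeded and held 24 h, then exposed to compounds diluted in culture medium for 18 h. MTT (5 mg/mL stock) was added for a further 4 h.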

MDA-MB-231 = assay: Antiproliferative activity against human MDA-MB-231 cells assessed as inhibition of cell proliferation incubated for 18 hrs followed by MTT addition for 4 hrs by MTT assay; format: functional, cell-based; method in brief: as §1
HEK293 = assay: Antiproliferative activity against HEK293 cells assessed as inhibition of cell proliferation incubated for 18 hrs followed by MTT addition for 4 hrs by MTT assay; format: cell-based; details: Homo sapiens; method in brief: as §1
MCF7 [2] = assay: Antiproliferative activity against human MCF7 cells assessed as inhibition of cell proliferation incubated for 18 hrs followed by MTT addition for 4 hrs by MTT assay; format: functional, cell-based; method in brief: as §1
[3] = Antiproliferative activity against human DU145 cells assessed as inhibition of cell proliferation incubated for 18 hrs followed by MTT addition for 4 hrs by MTT assay; format: functional, cell-based; details: DU-145; method in brief: as §1
MCF7 [4] = assay: Induction of apoptosis in human MCF7 cells assessed as early apoptotic cells level incubated for 24 hrs by annexin-V and propidium iodide staining based flow cytometry (reference value: 6.42%); format: functional
MCF7 [5] = assay: Induction of apoptosis in human MCF7 cells assessed as late apoptotic cells level incubated for 24 hrs by annexin-V and propidium iodide staining based flow cytometry (reference value: 1.85%); format: functional
MCF7 [6] = assay: Induction of cell cycle arrest in human MCF7 cells assessed as accumulation at sub-diploid phase incubated for 24 hrs by propidium iodide staining based FACS assay (reference value: 7.26%); format: functional
MCF7 [7] = assay: Induction of cell cycle arrest in human MCF7 cells assessed as accumulation at S phase incubated for 24 hrs by propidium iodide staining based FACS assay (reference value: 45.21%); format: functional
MCF7 [8] = assay: Induction of mitochondrial membrane potential loss in human MCF7 cells assessed as increase in JC1 dye monomer green fluorescence incubated for 24 hrs by JC1 dye based flow cytometry (reference value: 1.78%); format: functional
MCF7 [9] = assay: Induction of apoptosis in human MCF7 cells assessed as viable cells level incubated for 24 hrs by annexin-V and propidium iodide staining based flow cytometry (reference value: 89.58%); format: functional
MCF7 [10] = assay: Induction of apoptosis in human MCF7 cells assessed as necrotic cells level incubated for 24 hrs by annexin-V and propidium iodide staining based flow cytometry (reference value: 2.15%); format: functional
MCF7 [11] = assay: Induction of cell cycle arrest in human MCF7 cells assessed as accumulation at G0/G1 phase incubated for 24 hrs by propidium iodide staining based FACS assay (reference value: 53.32%); format: functional
MCF7 [12] = assay: Induction of cell cycle arrest in human MCF7 cells assessed as accumulation at G2/M phase incubated for 24 hrs by propidium iodide staining based FACS assay (reference value: 1.47%); format: functional

SMILES | IC50 [1] [µM] | IC50 (MDA-MB-231) [µM] | IC50 (HEK293) [µM] | IC50 (MCF7 [2]) [µM] | IC50 [3] [µM] | Activity (MCF7 [4]) [%] | Activity (MCF7 [5]) [%] | Activity (MCF7 [6]) [%] | Activity (MCF7 [7]) [%] | Activity (MCF7 [8]) [%] | Activity (MCF7 [9]) [%] | Activity (MCF7 [10]) [%] | Activity (MCF7 [11]) [%] | Activity (MCF7 [12]) [%]
CCCOP(=O)(O)OCCSC(=S)N1CCN(C)CC1 | > 100 | 62 | 39.6 | 59 | > 100 | – | – | – | – | – | – | – | – | –
CCCCCCCCOP(=O)(O)OCCSC(=S)N1CCCCC1 | > 100 | 11.9 | 69 | 26 | > 100 | – | – | – | – | – | – | – | – | –
CCCCCCCCCCCCCCCCOP(=O)([O-])OCC[N+](C)(C)C [MILTEFOSINE] | 19.9 | 2.08 | – | 34.7 | 25.8 | 44.84 | 9.43 | 3.48 | 33.07 | 50.05 | 43.6 | 2.15 | 64.8 | 2.14
CCCCCCCCCCOP(=O)(O)OCCSC(=S)N1CCN(C)CC1 | 80 | 29 | > 100 | 99.6 | 82.3 | – | – | – | – | – | – | – | – | –
CCCCCCOP(=O)(O)OCCSC(=S)N1CCCCC1 | > 100 | 85 | > 100 | 62 | > 100 | – | – | – | – | – | – | – | – | –
CCCOP(=O)(O)OCCSC(=S)N1CCCCC1 | > 100 | 68 | > 100 | > 100 | > 100 | – | – | – | – | – | – | – | – | –
CCCCCCCCCCCCCCCCOP(=O)(O)OCCSC(=S)N1CCN(C)CC1 | 95.2 | > 100 | > 100 | > 100 | 49.3 | – | – | – | – | – | – | – | – | –
CCCCCCCCCCOP(=O)(O)OCCSC(=S)N1CCCC1 | 56.1 | 67 | > 100 | 70 | 46.1 | – | – | – | – | – | – | – | – | –
CCCCCCOP(=O)(O)OCCSC(=S)N1CCCC1 | > 100 | 54 | > 100 | 100 | > 100 | – | – | – | – | – | – | – | – | –
CCCCCCCCCCCCCCCCOP(=O)(O)OCCSC(=S)N1CCCCCC1 | 32.1 | > 100 | > 100 | > 100 | 17.6 | – | – | – | – | – | – | – | – | –
CCCOP(=O)(O)OCCSC(=S)N1CCCC1 | > 100 | 67 | > 100 | 73 | > 100 | – | – | – | – | – | – | – | – | –
CCCCCCCCOP(=O)(O)OCCSC(=S)N1CCCCCC1 | 56.8 | 27 | > 100 | 78 | 59.1 | – | – | – | – | – | – | – | – | –
CCCCCCOP(=O)(O)OCCSC(=S)N1CCCCCC1 | > 100 | 17.2 | 70.5 | 55 | 77.4 | – | – | – | – | – | – | – | – | –
CCCCCCCCOP(=O)(O)OCCSC(=S)N1CCN(C)CC1 | > 100 | 58.5 | 86 | 46 | > 100 | – | – | – | – | – | – | – | – | –
CCCCCCCCCCOP(=O)(O)OCCSC(=S)N1CCCCCC1 | 32.9 | 11.4 | 70 | 43.3 | 23.9 | – | – | – | – | – | – | – | – | –
CCCCCCOP(=O)(O)OCCSC(=S)N1CCN(C)CC1 | > 100 | 73 | > 100 | 58 | > 100 | – | – | – | – | – | – | – | – | –
CCCCCCCCCCCCCCCCOP(=O)(O)OCCSC(=S)N1CCCC1 | 65.7 | 69 | > 100 | 72 | 28.9 | – | – | – | – | – | – | – | – | –
CCCOP(=O)(O)OCCSC(=S)N1CCCCCC1 | > 100 | 38 | 54 | 74 | 86.1 | – | – | – | – | – | – | – | – | –
CCCCCCCCOP(=O)(O)OCCSC(=S)N1CCCC1 | > 100 | 69 | 28.3 | 53 | 47.1 | – | – | – | – | – | – | – | – | –
